In data set [1] the test system is Mus musculus. The experiment in a line: Concentration of the 9-[2-(Phosphonomethoxy)ethoxy]adenine in the blood following oral administration in mice. Further details: unit not given here. The class given is ADME, organism-based. The note with it: in vivo. The method in brief:
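Single 0.2 mmol/kg oral gavage dose to female BALB/c mice fasted 16 h, vehicle 1% carboxymethyl cellulose plus 1% Tween 80 in water. At each time point blood from three mice pooled, deproteinized with ice-cold ethanol at -20 °C, and parent phosphonate quantified by C18 HPLC with a gradient from pH 2.6 phosphate ion-pair buffer to 80% methanol.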

Data set [2] deals with Mus musculus. The data set can be described thus: % bioavailability in mice after oral administration of prodrug. In kind it is ADME, organism-based. As to conditions: in vivo. The method in brief:
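Female BALB/c mice, fasted 16 h, single oral gavage 0.2 mmol/kg in 1% carboxymethyl cellulose plus 1% Tween 80 in water. Blood from three mice per time point pooled, ethanol-deproteinized, analysed by reversed-phase C18 HPLC (ion-pair phosphate buffer pH 2.6 / methanol gradient). Bioavailability as oral AUC of released parent phosphonate expressed as percent of intravenous AUC of its sodium salt.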

Data set [3] relates to Human immunodeficiency virus 1. The experiment in a line: Inhibitory activity against HIV-1, in peripheral blood lymphocytes.
Data set [4] deals with Feline immunodeficiency virus. The data set can be described thus: Inhibitory activity against Feline immunodeficiency virus. In kind it is functional, organism-based.
In data set [5] the test system is Human immunodeficiency virus 2. The data set can be described thus: Inhibitory activity against HIV-2, in peripheral blood lymphocytes.
Data set [6] deals with Simian immunodeficiency virus. The experiment in a line: Inhibitory activity against Simian immunodeficiency virus. In kind it is functional, organism-based.

In ChEMBL document CHEMBL1128300, “Synthesis and in vivo evaluation of prodrugs of 9-[2-(phosphonomethoxy)ethoxy]adenine” (J Med Chem, 1995) one finds AUC, F% and IC50 data, which are given here for 27 compounds.

SMILES strings stand for the structures.

`CC(=O)Oc1ccccc1OP(=O)(COCCOn1cnc2c(N)ncnc21)Oc1ccccc1OC(C)=O` returned an AUC in data set [1] of 5. The F% in data set [2] is 10%.
For `COc1ccc(OP(=O)(COCCOn2cnc3c(N)ncnc32)Oc2ccc(OC)cc2)cc1` the same measures were 5 and 10%.
The corresponding values for `Nc1ncnc2c1ncn2OCCOCP(=O)(Oc1ccc(Br)cc1)Oc1ccc(Br)cc1` are 3 and 6%.
The corresponding values for `Nc1ncnc2c1ncn2OCCOCP(=O)(OCCBr)OCCBr` are 4 and 8%.
Take `Nc1ncnc2c1ncn2OCCOCP(=O)(Oc1ccccc1)Oc1ccccc1`: the AUC in data set [1] is on record as 13. Besides, the F% in data set [2] worked out at 26%.
The corresponding values for `Cc1ccccc1OP(=O)(COCCOn1cnc2c(N)ncnc21)Oc1ccccc1C` are 11 and 22%.
The compound `CC(=O)OCc1ccc(OP(=O)(COCCOn2cnc3c(N)ncnc32)Oc2ccc(COC(C)=O)cc2)cc1` came in with an AUC in data set [1] of 0. The F% in data set [2] turned out to be 0%.
For `Nc1ncnc2c1ncn2OCCOCP(=O)(OCC(Cl)Cl)OCC(Cl)Cl` the same measures were 3 and 6%.
The corresponding values for `CCOCCOP(=O)(COCCOn1cnc2c(N)ncnc21)OCCOCC` are 0 and 0%.
For `Nc1ncnc2c1ncn2OCCOCP(=O)(O)O`, the IC50 – broadly, the point on the concentration scale where inhibition reaches its midpoint – in data set [3] turned out to be 200 nM; in data set [4], 1700 nM; in data set [5], 300 nM; in data set [6], 3000 nM.
Turning to `COP(=O)(COCCOn1cnc2c(N)ncnc21)OC`, in data set [1], the AUC came out at 0. In data set [2], the F% worked out at 0%.
For `CC(C)(C)OC(=O)c1ccc(OP(=O)(COCCOn2cnc3c(N)ncnc32)Oc2ccc(C(=O)OC(C)(C)C)cc2)cc1` the same measures were 0 and 0%.
The corresponding values for `Nc1ncnc2c1ncn2OCCOCP(=O)(OCc1ccc(Br)cc1)OCc1ccc(Br)cc1` are 1 and 2%.
For `CC(=O)Oc1ccc(COP(=O)(COCCOn2cnc3c(N)ncnc32)OCc2ccc(OC(C)=O)cc2)cc1` the same measures were 4 and 8%.
Turning to `CC(C)(C)C(=O)OCOP(=O)(COCCOn1cnc2c(N)ncnc21)OCOC(=O)C(C)(C)C`, the AUC in data set [1] came to 15. In addition, the F% in data set [2] was 30%.
The corresponding values for `CC(C)(CCl)C(=O)OCOP(=O)(COCCOn1cnc2c(N)ncnc21)OCOC(=O)C(C)(C)CCl` are 0 and 0%.
For `Nc1ncnc2c1ncn2OCCOCP(=O)(OCc1ccccc1)OCc1ccccc1` the same measures were 2 and 4%.
Consider `CC(C)C(=O)Oc1ccc(COP(=O)(COCCOn2cnc3c(N)ncnc32)OCc2ccc(OC(=O)C(C)C)cc2)cc1`, for which the AUC in data set [1] amounted to 0.5. In addition, the F% in data set [2] stood at 1%.
For `CCCCOP(=O)(COCCOn1cnc2c(N)ncnc21)OCCCC` the same measures were 0 and 0%.
For `CC(C)OP(=O)(COCCOn1cnc2c(N)ncnc21)OCC(=O)OC(C)(C)C` (stereo unspecified) the same measures were 0 and 0%.
For `CC(OC(=O)C(C)C)OP(=O)(COCCOn1cnc2c(N)ncnc21)OC(C)OC(=O)C(C)C` (stereo unspecified) the same measures were 12 and 24%.
With `CC(OC(=O)C(C)(C)C)OP(=O)(COCCOn1cnc2c(N)ncnc21)OC(C)OC(=O)C(C)(C)C` (stereo unspecified), the AUC in data set [1] is on record as 37. In data set [2], the F% was found to be 74%.
The corresponding values for `CC(C)OP(=O)(COCCOn1cnc2c(N)ncnc21)OC(C)C` are 5 and 10%.
With `CCOP(=O)(COCCOn1cnc2c(N)ncnc21)OCC`, the AUC in data set [1] is listed as 4. Also, the F% in data set [2] is listed as 8%.
In data set [1], `CC(=O)Oc1ccc(OP(=O)(COCCOn2cnc3c(N)ncnc32)Oc2ccc(OC(C)=O)cc2)cc1` registered an AUC of 4. The F% in data set [2] amounted to 8%.
The corresponding values for `Nc1ncnc2c1ncn2OCCOCP(=O)(OCc1ccc(Cl)cc1)OCc1ccc(Cl)cc1` are 4 and 8%.
The compound `Cl.Nc1ncnc2c1ncn2OCCOCP(=O)(Oc1ccccc1)Oc1ccccc1` yielded an AUC in data set [1] of 25. Also, the F% in data set [2] was determined as 50%.
